The record followed here is ChEMBL document CHEMBL5370673 (ACS Med Chem Lett, 2023).

Active and inactive are the calls of the source. No cut-off for these calls is given here. A value given as a limit tells only on which side of the number the result lay.

The test system of assay [1] is Schistosoma mansoni. Kind of assay: Antischistosomal activity against Schistosoma mansoni assessed as maximal effect at <= 320 uM. The format is functional, organism-based.
The subject of assay [2] is Schistosoma mansoni. Nature of the assay: Antischistosomal activity against Schistosoma mansoni infected in CF1/W74 mouse assessed as reduction in parasitic flatworms viability at 500 mg/kg administered for 5 days relative to control. In kind it is functional.
Assay [3] concerns Rodentolepis nana. Nature of the assay: Anti-cestodal activity against Hymenolepis nana infected in CF1/W74 mouse assessed as reduction in parasitic flatworms at 500 mg/kg relative to control. The format is functional. More on the design: scale not given: the % may be the effect or the level left.
A short description of assay [4]: Activation of Schistosoma mansoni in TRPM binding site of PZQ expressed in HEK293 cells assessed as effect in cytosolic Ca2+ level measured for 250 sec by […] NW staining based FLIPR assay. In kind it is cell-based.
Assay [5] is described as follows: Activation of Echinococcus granulosus in TRPM binding site of PZQ expressed in HEK293 cells assessed as effect in cytosolic Ca2+ level measured for 250 sec by […] NW staining based FLIPR assay. The format is cell-based.
A short description of assay [6]: Activation of Mesocestoides corti in TRPM binding site of PZQ expressed in HEK293 cells assessed as effect in cytosolic Ca2+ level measured for 250 sec by […] NW staining based FLIPR assay. The format is cell-based. Summed up: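 HEK293 cells transiently transfected with the individual TRPMPZQ ortholog (S. mansoni, E. granulosus or M. corti). Cytosolic Ca2+ change read by fluorescence reporter (FLIPR) across increasing analog concentrations. Untransfected HEK293 cells serve as control.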

The subject of assay [7] is Rodentolepis nana. Kind of assay: Anti-cestodal activity against Hymenolepis nana infected in CF1/W74 mouse assessed as reduction in parasitic flatworms at 25 mg/kg relative to control. In kind it is functional. More on the design: scale not given: the % may be the effect or the level left.
Assay [8] can be described thus: Selectivity ratio of EC50 for activation of Schistosoma mansoni in TRPM binding site of PZQ expressed in HEK293 cells to EC50 for activation of Echinococcus granulosus in TRPM binding site of PZQ expressed in HEK293 cells. The format is cell-based.
The nature of assay [9]: Selectivity ratio of EC50 for activation of Schistosoma mansoni in TRPM binding site of PZQ expressed in HEK293 cells to EC50 for activation of Mesocestoides corti in TRPM binding site of PZQ expressed in HEK293 cells. In kind it is cell-based.
For assay [10], the system named is Schistosoma mansoni. Nature of the assay: Antischistosomal activity against Schistosoma mansoni assessed as maximal effect at <= 3.2 uM. The format is functional, organism-based.
Assay [11] deals with Schistosoma mansoni. Kind of assay: Antischistosomal activity against Schistosoma mansoni infected in CF1/W74 mouse assessed as reduction in parasitic flatworms viability at 50 mg/kg administered for 5 days relative to control. In kind it is functional. The note with it: time 5 day.
The test system of assay [12] is Echinococcus multilocularis. Nature of the assay: Anthelmintic activity against Echinococcus multilocularis MB17 protoscoleces assessed as increase in contraction at 1 uM by live cell imaging analysis. The format is functional, organism-based.
Assay [13] deals with Echinococcus multilocularis. Nature of the assay: Anthelmintic activity against Echinococcus multilocularis MB17 protoscoleces assessed as reduction in motility measured after 24 hrs by live cell imaging analysis. The format is functional, organism-based. Put shortly:
(§1)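 E. multilocularis protoscoleces incubated ex vivo across a concentration range. Motility scored at 0.5, 12 and 24 h and expressed as % of DMSO vehicle control (mean ± SEM). IC50 taken from concentration–response curves at each time point.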

Assay [14] deals with Echinococcus multilocularis. Kind of assay: Anthelmintic activity against Echinococcus multilocularis MB17 protoscoleces assessed as reduction in motility at 0.001 to 100 uM measured after 0.5 hrs by live cell imaging analysis. The format is functional, organism-based. The note with it: dose 0.001-100 µM. Put shortly: as §1
Assay [15] concerns Echinococcus multilocularis. Kind of assay: Induction of morphological changes in Echinococcus multilocularis MB17 protoscoleces assessed as increase in contraction at 100 uM by cestode motility assay. In kind it is functional, organism-based.
Assay [16] deals with Echinococcus multilocularis. Kind of assay: Anthelmintic activity against Echinococcus multilocularis MB17 protoscoleces assessed as increase in contraction at 30 uM by live cell imaging analysis. The format is functional, organism-based.
[17] abbreviates: Echinococcus granulosus, HEK293, read-out: EC50.
Setting [18] is: Mesocestoides corti, HEK293, read-out: EC50.

A word on the EC50: it is the concentration needed to bring the measured effect to its halfway point. For `O=C(C1CC1)N1CC(=O)N2CCc3ccccc3C2C1` (centres undefined), in the assay with Schistosoma mansoni [1], the outcome was inactive. For the same compound, the Activity with Schistosoma mansoni [2] (time 5 day) is less than 90%; with Rodentolepis nana [3], 100%. Besides, the figures for the EC50 result in assay [4] (hek293), in assay [5] (setting [17]) and in assay [6] (setting [18]) were “Not Active”, 53000 nM and 65000 nM, respectively.
As to `O=C(c1cccnc1)N1CC(=O)N2CCc3ccccc3C2C1` (racemic), the result with Schistosoma mansoni [1] was Active. Besides, the Activity in the assay on Schistosoma mansoni [2] (time 5 day) is less than 90%; with Rodentolepis nana [7], 100%. The EC50 result is “Not Active” in assay [4] (hek293), 2300 nM in [5] (setting [17]) and 5300 nM in assay [6] (setting [18]).
As for `Nc1ccc(C(=O)N2CC(=O)N3CCc4ccccc4C3C2)cc1` (centres undefined), the result in the assay with Schistosoma mansoni [1] was Active. Moreover, the Activity in the assay on Schistosoma mansoni [2] (time 5 day) and with Rodentolepis nana [7] was 100% throughout. The EC50 in assay [5] (setting [17]) came out at 960 nM; in assay [6] (setting [18]), 800 nM. Further, the Ratio EC50 in [8] and in [9] was 8 throughout.
Consider `O=C(C1CCCCC1)N1CC(=O)N2CCc3ccccc3C2C1` (racemic) [PRAZIQUANTEL], for which the result (in the assay on Schistosoma mansoni [10]; in assay [12]; in [13]; in [14]) was Active. Also, the Activity with Schistosoma mansoni [11] and in the assay with Rodentolepis nana [7] was 100% each time. Besides, the EC50 in assay [6] (setting [18]) is 120 nM.
In the case of `N[C@H]1CC[C@@H](C(=O)N2CC(=O)N3CCc4ccccc4C3C2)CC1` (some centres undefined), the result in the assay with Schistosoma mansoni [1] and with Schistosoma mansoni [2] (time 5.0 day) was inactive. Moreover, the Activity in the assay on Rodentolepis nana [3] is listed as less than 90%. Moreover, the EC50 result in [4] (hek293) is “Not Active”; in [5] (setting [17]), greater than 100000 nM; in [6] (setting [18]), greater than 100000 nM.
`O=C(C1CCCCC1)N1CC(=O)N2CCc3ccccc3[C@H]2C1`: the result in the assay with Schistosoma mansoni [1] was Active. Besides, the values for the Activity in the assay on Schistosoma mansoni [2] (time 5 day) and with Rodentolepis nana [3] were greater than 90% and 100%, respectively. Further, the EC50 in assay [6] (setting [18]) came out at 1230 nM.
Turning to `O=C(c1ccc([N+](=O)[O-])cc1)N1CC(=O)N2CCc3ccccc3C2C1` (centres undefined), the result in the assay with Schistosoma mansoni [1] was inactive. Also, the values for the Activity with Schistosoma mansoni [2] (time 5 day) and in the assay with Rodentolepis nana [3] were less than 90% and 100%, respectively. Besides, the EC50 entry in [4] (hek293), in [5] (hek293) and in assay [6] (hek293) was “Not Active” in each case.
`O=C(c1cccnc1)N1CC(=O)N2CCc3ccccc3[C@H]2C1`: the outcome with Schistosoma mansoni [1] and in the assay with Schistosoma mansoni [2] (time 5.0 day) was inactive. In the assay on Rodentolepis nana [3], the Activity is 100%. For the same compound, the EC50 entry in assay [4] (hek293) is “Not Active”; in [5] (setting [17]), 22000 nM; in [6] (setting [18]), 16000 nM. For the same compound, the result in [15] and in [14] was Active.
As for `CN(C)c1ccc(C(=O)N2CC(=O)N3CCc4ccccc4C3C2)cc1` (centres undefined), the result in the assay with Schistosoma mansoni [1] was inactive. For the same compound, the Activity in the assay with Schistosoma mansoni [2] (time 5 day) and in the assay with Rodentolepis nana [7] was 100% in each case. The EC50 entry in assay [4] (hek293), in [5] (hek293) and in assay [6] (hek293) was “Not Active” throughout.
`O=C(C1CCCCC1)N1CC(=O)N2CCc3ccccc3[C@@H]2C1` [PRAZIQUANTEL, (R)-]: in the assay on Schistosoma mansoni [10], the outcome was Active. Also, the Activity in the assay on Schistosoma mansoni [11] and in the assay with Rodentolepis nana [7] was 100% in each case. In addition, in assay [6] (setting [18]), the EC50 turned out to be 80 nM.
Consider `CNc1ccc(C(=O)N2CC(=O)N3CCc4ccccc4C3C2)cc1` (centres undefined), for which, in the assay with Schistosoma mansoni [1], the outcome was inactive. Also, the Activity in the assay on Schistosoma mansoni [2] (time 5 day) and in the assay on Rodentolepis nana [7] was 100% each time. The EC50 result in assay [4] (hek293) is “Not Active”; in assay [5] (setting [17]), greater than 100000 nM; in [6] (setting [18]), greater than 100000 nM.
For `O=C(c1cccnc1)N1CC(=O)N2CCc3ccccc3[C@@H]2C1`, the outcome in the assay on Schistosoma mansoni [1] was inactive. The Activity with Schistosoma mansoni [2] (time 5 day) and with Rodentolepis nana [7] was 100% each time. Besides, the concentration for a half-maximal effect (EC50) in assay [4] (Schistosoma mansoni, HEK293, read-out: EC50) is greater than 100000 nM; in assay [5] (setting [17]), 1400 nM; in assay [6] (setting [18]), 980 nM. The result in [16] and in [14] was Active.
